NOD2-RIPK2 inh – NOD2-RIPK2 binding disruptors in cells, primary screen, fluorescence, CHO cells, BLA complementation. Receptor-interacting serine/threonine-protein kinase 2 (Homo sapiens), O43353. CCF4 ratio. inhibition, % at 4.98 µM. 360,000 tested, 0.38% active. AID 624267, 2012; in the data active = inhibition above about 21%
Target sequence (O43353 whole entry, looked up): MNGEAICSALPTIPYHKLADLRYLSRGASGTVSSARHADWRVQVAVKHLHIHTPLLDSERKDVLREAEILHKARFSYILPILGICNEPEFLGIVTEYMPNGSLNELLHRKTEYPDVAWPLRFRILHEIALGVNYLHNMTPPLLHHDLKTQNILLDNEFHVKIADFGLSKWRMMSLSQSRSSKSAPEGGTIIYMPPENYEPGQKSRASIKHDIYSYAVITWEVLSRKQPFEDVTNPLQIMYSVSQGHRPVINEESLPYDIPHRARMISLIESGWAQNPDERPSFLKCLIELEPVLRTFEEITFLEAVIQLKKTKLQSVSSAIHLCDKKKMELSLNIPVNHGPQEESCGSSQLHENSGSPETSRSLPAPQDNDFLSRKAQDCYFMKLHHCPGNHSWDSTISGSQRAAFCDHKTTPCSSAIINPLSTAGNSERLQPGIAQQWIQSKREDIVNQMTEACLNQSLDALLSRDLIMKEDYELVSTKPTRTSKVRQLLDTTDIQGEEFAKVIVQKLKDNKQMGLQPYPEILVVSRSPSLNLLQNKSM
CHOP inh – inhibitors of CHOP promoter induction, primary screen, cell-based, unfolded protein response, luciferase reporter | CHO-K1 CHOP-promoter luciferase, tunicamycin-induced, 15-18 h | inhibition, % at 10 µM | 220,000 tested, 3.8% active;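 active = compounds that reduced the stress-induced luciferase reporter signal by more than about 70% of percent inhibition, limit read from the data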
UPR XBP1 act – activators of adaptive XBP1 UPR arm, primary screen, cell-based, CHO-XBP1 luciferase reporter, luminescence, uHTS. IRE1-XBP1 UPR activation; percent of tunicamycin response, DMSO as zero. activation, % at 20 µM. 330,000 tested, 0.33% active. AID 463104, 2010;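 active = versus positive control, 20 µM dose yields 30% or more activation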
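Material – CHO cell line with stable XBP1 luciferase reporter · Buffer or medium – F12 plus 10% FBS · Compound – single point, 20 µM final compound, 1% DMSO · Schedule – 16-18 h cell attachment at 37 °C, then 6 h compound exposure · Signal – Steady-Glo luminescence read · Benchmarks – high control tunicamycin 10 µg/mL final, low control DMSO vehicle only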
CHOP UPR activ – activators of apoptotic CHOP UPR arm, primary screen, cell-based, CHO-CHOP luciferase reporter, luminescence, uHTS. 330,000 tested, 0.34% active. UPR activation; percent of tunicamycin response over DMSO baseline. AID 449763, 2010. activation, % at 10 µM;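 active = at 10 µM dose, activation of 40% or more, normalized to positive control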
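Assay system: CHO cells with stable CHOP pathway luciferase reporter; Buffer or medium: F12 plus 10% serum; Times: 16-18 h cell attachment, then 6 h compound exposure, 37 °C; Signal: luciferase luminescence; Read-out basis: percent activation relative to tunicamycin control; Control set: tunicamycin high control, DMSO low control.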
TLR4-MyD88 BLA – inhibitors of TLR4-MyD88 association in cells, primary screen, cell-based, HeLa CL3-4, BLA complementation, FRET ratio | AID 861, 2007 | inhibition, % at 8.4 µM | 200,000 tested, 0.18% active | HeLa CL3-4 TLR4/MyD88 BLA complementation; in the data active = inhibition above about 25%
TLR9-MyD88 block – inhibitors of TLR9-MyD88 association in cells, primary screen, cell-based, CHO, BLA complementation, fluorescence; Toll-like receptor 9 (Homo sapiens) + Myeloid differentiation primary response protein …; CCF4 FRET ratio; inhibition, % at 4.98 µM; 340,000 tested, 0.21% active;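 active = inhibition above the mean over all tested compounds plus 3 SD, cut at about 21% in these data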
XBP1 UPR conf – IRE1-XBP1 UPR arm activators, confirmation, cell-based, CHO-XBP1 luciferase reporter, luminescence, single concentration; shares compounds with UPR XBP1 act; activation, % at 20 µM; 1,000 tested, 63% active; AID 485299, 2010;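 active = reporter signal at least 30% of the positive control's activation in two or more of four replicate wells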
Large screens that a line does not name were inactive (follow-up assays come after a bar, where shown). The full list was thinned out, with hits kept by preference.

CCCCCn1nc(C(=O)N(CC)c2c(N)n(CCCC)c(=O)[nH]c2=O)c2ccccc2c1=O	none (no result: CHOP inh, TLR4-MyD88 BLA)
COc1cnc(-c2ccccn2)nc1Oc1ccc(Cl)c2ccccc12	CHOP inh 81, UPR XBP1 act 31 | XBP1 UPR conf inactive
Cc1cccc(NC(=O)CN(C)C(=O)C2CCCC2)c1C	none (no result: CHOP inh, TLR4-MyD88 BLA)
COc1ccc2cc3c(N)nn(C(=O)C4CCC(C(C)(C)C)CC4)c3nc2c1 (centres undefined)	UPR XBP1 act 111 | XBP1 UPR conf 37
N#CCn1c(Cc2ccccc2)nc2ccccc2c1=O	UPR XBP1 act 32 (no result: CHOP inh, TLR4-MyD88 BLA) | XBP1 UPR conf inactive
O=C(N=C1SC2CS(=O)(=O)CC2N1c1cccc(Cl)c1Cl)C1CCCO1 (centres undefined)	none (no result: CHOP inh, TLR4-MyD88 BLA)
Clc1ccc(-c2nc(N3CCCCC3)nc3ccccc23)cc1	none
COc1cccc(C2=Nn3c(nnc3-c3ccccc3O)SC2)c1	none
CC1=CC(C)[C@H](/C=N/n2c(=O)[nH]c3c([nH]c4ccc(Br)cc43)c2=O)C(C)C1 (some centres undefined)	UPR XBP1 act 80 | XBP1 UPR conf 100
Cc1cc(-n2cnnn2)cc(C)c1S(=O)(=O)N(C)c1ccccc1	none (no result: CHOP inh, TLR4-MyD88 BLA)
COc1ccc2oc(-c3ccc(C)c(NC(=O)c4ccc(N5CCOCC5)c([N+](=O)[O-])c4)c3)nc2c1	UPR XBP1 act 119 | XBP1 UPR conf 140
COc1cccc(Cn2c(Oc3ccccc3)nc3c2c(=O)n(C)c(=O)n3C)c1	none
CC(C)(c1ccccc1)c1ccc(OCC(O)CNC2CCN(Cc3ccccc3)CC2)cc1 (centres undefined)	UPR XBP1 act 53 | XBP1 UPR conf inactive
COc1ccc(Cc2nnc(N/N=C/c3ccc(N(C)C)cc3)[nH]c2=O)cc1OC	UPR XBP1 act 31 (no result: TLR4-MyD88 BLA) | XBP1 UPR conf 51
Cc1cc(NC(=O)CSc2nc3sc(C)c(C)c3c(=O)n2C2CCCC2)no1	CHOP inh 87, UPR XBP1 act 58 | XBP1 UPR conf 54
Cc1ccc(OCc2nnc(SCC(=O)Nc3nccs3)n2-c2ccccc2)cc1C	CHOP inh 75, UPR XBP1 act 35 | XBP1 UPR conf inactive
O=C(Nc1cccc(-c2cnc3ccccc3n2)c1)c1cccc(NC(=O)c2ccco2)c1	UPR XBP1 act 36 | XBP1 UPR conf inactive
C/C(=N\Nc1ccc(F)cc1F)c1cccs1	none (no result: NOD2-RIPK2 inh, TLR9-MyD88 block)
O=C(Nc1nc2ccc(F)cc2s1)C1=COCCO1	none (no result: CHOP inh, TLR4-MyD88 BLA)
CC(C)(C)n1nnnc1C(c1ccc(F)cc1)N(Cc1ccc(F)cc1)Cc1ccco1 (centres undefined)	none
O=C(CCCOc1ccc(Cl)cc1Cl)N/N=C/c1ccc(Cl)cc1	none
COc1ccc(-c2cc(-c3ccc(OC)cc3)nc(-c3ccc4c(c3)NC(=O)CO4)c2)cc1	UPR XBP1 act 38 | XBP1 UPR conf inactive
CCc1cc2cc3c(cc2nc1SCC(=O)Nc1nccs1)OCO3	UPR XBP1 act 57 | XBP1 UPR conf inactive
CSCC[C@H](NC(=O)Cc1c(C)c2cc3c(C)c(C)oc3cc2oc1=O)C(=O)N[C@@H](C(=O)O)c1ccccc1	none (no result: CHOP inh, UPR XBP1 act, CHOP UPR activ, TLR4-MyD88 BLA, TLR9-MyD88 block)
Cc1ccc(O)c(NC(=S)NC(=O)Cc2ccc(Cl)cc2)c1	UPR XBP1 act 52 (no result: CHOP inh, TLR4-MyD88 BLA) | XBP1 UPR conf 86
COc1ccc2c(c1)[nH]c1c(=O)n(/N=C/C3C(C)C=C(C)CC3C)c(=O)[nH]c12 (centres undefined)	UPR XBP1 act 56 | XBP1 UPR conf 86
Cn1c(=O)c2cc(S(=O)(=O)Nc3cc(C(=O)O)cc(C(=O)O)c3)ccc2n(C)c1=O	none
CCOC(=O)C1=C(C)N=C2SC(C(=O)OC)=CC(=O)N2C1c1ccc(F)cc1 (centres undefined)	UPR XBP1 act 132 | XBP1 UPR conf 103
Cc1cc2nc(-c3ccccc3)c(CC(C)(C)C)n2c(C)c1Br	none (no result: CHOP inh, UPR XBP1 act, CHOP UPR activ, TLR4-MyD88 BLA, TLR9-MyD88 block)
CCc1ccc(-c2cc(C(F)(F)F)n3nc(C(=O)Nc4cnn(Cc5ccc(C)cc5)c4)cc3n2)s1	UPR XBP1 act 75 | XBP1 UPR conf 288
O=C(O)c1ccc(N/N=C/c2cn(Cc3ccc(F)cc3)c3ccccc23)cc1	none (no result: TLR4-MyD88 BLA)
Cc1[nH]c2ccccc2c1/C=C/c1nc2ccccc2c(=O)n1-c1ccc([N+](=O)[O-])cc1	UPR XBP1 act 47 | XBP1 UPR conf 36
CCOC(=O)/C(C#N)=C\c1ccc(OCC(=O)Nc2ccc(C)cc2C)c(OC)c1	UPR XBP1 act 37 | XBP1 UPR conf inactive
O=[N+]([O-])c1cccc(/C=C/c2ccc3cccc(O)c3n2)c1	UPR XBP1 act 98 (no result: CHOP inh, TLR4-MyD88 BLA) | XBP1 UPR conf 158
C=CCC[C@@H](Cc1ccc(F)cc1)C(=O)OC[C@@H](NC(=O)[C@@H](CC=C)CC(=O)N(CCO)Cc1ccccc1)c1ccccc1	none (no result: CHOP inh, TLR4-MyD88 BLA)
S=C(Nc1cccc(Cl)c1)NC1CCCCC1	UPR XBP1 act 37 | XBP1 UPR conf inactive
Cc1ccc(NC(=O)CN(C)C(=O)CSc2ccccc2F)cc1	none (no result: CHOP inh, TLR4-MyD88 BLA)
CCOc1cc2c3c(c1)C(C)=CC(C)(C)N3C(=O)C2=O	UPR XBP1 act 41 | XBP1 UPR conf 32
CCc1ccc(S(=O)(=O)NCCc2csc(-c3ccccc3)n2)s1	none
CCn1c(/C=C/c2c(C)[nH]c3ccccc23)nc2ccccc2c1=O	CHOP inh 94, UPR XBP1 act 216 | XBP1 UPR conf 81
O=C(/C=C/c1ccc(O)c([N+](=O)[O-])c1)c1ccc2ccccc2c1	none (no result: CHOP inh, TLR4-MyD88 BLA)
Cc1cc2nc(CCN3CCOCC3)n(S(=O)(=O)c3ccc(C(C)(C)C)cc3)c2cc1C	UPR XBP1 act 32 | XBP1 UPR conf inactive
Cc1cc(C)c(NC(=O)CSc2nc(COc3ccccc3)nc3ccccc23)c(C)c1	CHOP inh 91, UPR XBP1 act 53 | XBP1 UPR conf 47
CCCCCCOc1ccc(/C=c2\s/c(=C(/C#N)C(=O)NCc3ccco3)n(-c3ccccc3)c2=O)cc1	UPR XBP1 act 45 | XBP1 UPR conf inactive

Screening data deposited in PubChem BioAssay by several laboratories.
